From ChEMBL document CHEMBL1134649, “Syntheses and structure--activity relationships of novel apio and thioapio dideoxydidehydronucleosides as anti-HCMV agents” (J Med Chem, 2001)
In brackets after ≈: the same amount, converted by molar mass.

Tests used:
Human betaherpesvirus 5 [1] = experiment: Antiviral activity was determined against Human cytomegalovirus (HCMV) strain AD-169 using CPE inhibition assay; format: functional, organism-based
Method in brief: (§1)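 HEL cells in stationary phase were infected at 2–4 CCID50 per well and the virus was adsorbed 2 h at 37 °C. Unadsorbed virus was removed and compound in MEM/2% FBS was added, in duplicate per concentration, for 6 days. CPE was read either microscopically (70% ethanol fixation, Giemsa stain) or by fluorescein diacetate fluorescence (485/538 nm). EC50 was taken from semilog plots of %CPE against concentration.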

HEL 299 = experiment: Cytotoxic concentration of compound was tested against HEL299(human embryonic lung fibroblast) cells using cytotoxic assay; format: functional
Method in brief: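 Run as a mock-infected control alongside the antiviral assay in HEL cells, with the same 6-day incubation in MEM/2% FBS. Viability was read by propidium iodide fluorescence in place of fluorescein diacetate. CC50 is the concentration giving 50% loss of viability.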

Human betaherpesvirus 5 [2] = experiment: Antiviral activity was determined against Human cytomegalovirus (HCMV) strain Davis using CPE inhibition assay; format: functional, organism-based; method in brief: as §1

Row | Compound | EC50 (Human betaherpesvirus 5 [1]) [µg/mL] | CC50 (HEL 299) [µg/mL] | EC50 (Human betaherpesvirus 5 [2]) [µg/mL]
1 | Cc1cn(C2C=C(CO)CS2)c(=O)[nH]c1=O (stereo not given) | > 100 | > 100 | > 100
2 | O=c1[nH]c(=O)n(C2C=C(CO)CO2)cc1I (stereo not given) | 44.1 (≈ 131 µM) | > 100 | 27.2 (≈ 80.9 µM)
3 | O=c1[nH]c(=O)n(C2C=C(CO)CO2)cc1Br (stereo not given) | 33.7 (≈ 117 µM) | > 100 | 25.4 (≈ 87.9 µM)
4 | O=c1ccn(C2C=C(CO)CS2)c(=O)[nH]1 (stereo not given) | > 100 | > 100 | > 100
5 | Cc1cn(C2C=C(CO)CO2)c(=O)[nH]c1=O (stereo not given) | 33.3 (≈ 149 µM) | > 100 | 16.6 (≈ 74 µM)
6 | O=c1ccn(C2C=C(CO)CO2)c(=O)[nH]1 (stereo not given) | 11.7 (≈ 55.7 µM) | 33.3 (≈ 158 µM) | > 33.3
7 | O=c1[nH]c(=O)n(C2C=C(CO)CO2)cc1Cl (stereo not given) | 41.7 (≈ 170 µM) | 63.3 (≈ 259 µM) | 25.1 (≈ 103 µM)
8 | O=c1[nH]c(=O)n(C2C=C(CO)CO2)cc1F (stereo not given) | 6.9 (≈ 30.2 µM) | > 100 | 2.81 (≈ 12.3 µM)
9 | O=C(O)P(=O)(O)O [FOSCARNET] | 64.9 (≈ 515 µM) | > 300 | 38.7 (≈ 307 µM)
10 | Nc1nc2c(ncn2COC(CO)CO)c(=O)[nH]1 [GANCICLOVIR] | 1.09 (≈ 4.27 µM) | > 10 | 0.61 (≈ 2.39 µM)
